# Test results reported in ChEMBL document CHEMBL1212775, “A novel class of meso-tetrakis-porphyrin derivatives exhibits potent activities against hepatitis C virus genotype 1b replicons in vitro” (Antimicrob Agents Chemother, 2010).
# Calls of active or inactive are those of the source. No cut-off for these calls is given here.
# Legend:
# Hepatitis C virus [1] = assay: Antiviral activity against Hepatitis C virus genotype 1b Con1 infected in human Huh-luc/neo-ET replicon cells assessed as reduction of replicon luciferase signal after 72 hrs by luciferase reporter assay in presence of 10% fetal bovine serum; format: functional, organism-based, Hepacivirus hominis
# How it was run: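 Huh-luc/neo-ET cells without G418, incubated with serially diluted compounds in medium containing 5%, 10%, 20% or 40% (vol/vol) FBS. Firefly luciferase read after 72 h. EC50 from dose-effect curves. The 0% value is a theoretical EC50 extrapolated from the plot of EC50 versus serum level. Means ± SD of three independent experiments.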
# Hepatitis B virus = assay: Antiviral activity against Hepatitis B virus infected in human 2.2.15 cells assessed as reduction of […] after 72 hrs by southern DNA hybridization method; format: functional, organism-based; conditions: HepG2 2.2.15, 72 h
# Hepatitis C virus [2] = assay: Antiviral activity against Hepatitis C virus genotype 1b Con1 infected in human Huh-luc/neo-ET replicon cells assessed as viral replicon survival dosed at 50 nM incubated for 12 days followed by compound removal and reintroduction of 250 ug/ml G418 measured after 12 days post compound withdrawal; format: functional, Hepacivirus hominis
# How it was run: (§1)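 Huh-luc/neo-ET cells were seeded at 2 × 10^5 per well and kept without G418 for 12 days with DMSO or up to 1 μM drug. Cells were split every 3 days, with medium and drug renewed. Drug was then removed and 250 μg/ml G418 added for 12 more days, sampling at confluence. HCV 5′UTR RNA was measured by one-step qRT-PCR, normalised to β-actin and expressed relative to mock. Viability was read by CellTiter-Glo as % of mock.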
# CCRF-CEM = assay: Mitochondrial DNA toxicity in human CEM cells; format: cell-based
# How it was run: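 CEM cell lysates slot-blotted and hybridized with an mtDNA-specific probe, then reprobed with an Alu probe as internal control. Bands quantified by autoradiography and densitometry.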
# Hepatitis C virus [3] = assay: Antiviral activity against Hepatitis C virus genotype 1b Con1 infected in human Huh-luc/neo-ET replicon cells assessed as reduction of virus-induced cytopathic effect after 72 hrs by luciferase reporter assay; format: functional, organism-based, Hepacivirus hominis
# How it was run: (§2)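 Replicon cells grown without G418, seeded at 5 × 10^3 per well, treated next day in duplicate with serial dilutions (DMSO control) at 37°C for 72 h. After a PBS wash, cells lysed in ice-cold passive lysis reagent and firefly luciferase RLU read as percent of compound-free control. EC50 by nonlinear regression of the dose-effect curve.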
# Hepatitis C virus [4] = assay: Antiviral activity against Hepatitis C virus genotype 1b Con1 infected in human Huh-luc/neo-ET replicon cells assessed as reduction of replicon luciferase signal after 72 hrs by luciferase reporter assay; format: functional, organism-based, Hepacivirus hominis; how it was run: as §2
# Hepatitis C virus [5] = assay: Antiviral activity against Hepatitis C virus genotype 1b Con1 infected in human Huh-luc/neo-ET replicon cells assessed as reduction in viral RNA level after 48 hrs by RT-PCR; format: functional, organism-based, Hepacivirus hominis
# How it was run: (§3)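 Cells seeded at 1 × 10^5 per well and treated with DMSO or compound up to 250 nM for 24, 48 or 72 h. Total RNA diluted to 50 ng/μl. Replicon RNA (5′ UTR) measured in triplicate by one-step qRT-PCR, normalized to β-actin mRNA, and expressed as percent of mock control. Three independent repeats.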
# [6] = Cytotoxicity against human Huh-7 cells by luminescence based cell viability assay
# Hepatitis C virus [7] = assay: Antiviral activity against Hepatitis C virus genotype 1b Con1 infected in human Huh-luc/neo-ET replicon cells assessed as inhibition of virus-induced cytopathic effect after 48 hrs by luciferase reporter assay; format: functional, organism-based, Hepacivirus hominis
# How it was run: (§4)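 Huh-luc/neo-ET cells seeded at 1 × 10^5 per well and treated with DMSO or serially diluted compound up to 250 nM. Harvested at 24 or 48 h. Luciferase run in triplicate and RLU normalized to total protein (Bradford), expressed as percent of mock control. Three independent repeats averaged.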
# Hepatitis C virus [8] = assay: Antiviral activity against Hepatitis C virus genotype 1b Con1 infected in human Huh-luc/neo-ET replicon cells assessed as inhibition of viral rebound dosed at 300 nM incubated for 12 days followed by compound removal and reintroduction of 250 ug/ml G418 measured after 9 days post compound withdrawal; format: functional, organism-based; conditions: Hepacivirus hominis; how it was run: as §1
# Hepatitis C virus [9] = assay: Antiviral activity against Hepatitis C virus genotype 1b Con1 infected in human Huh-luc/neo-ET replicon cells assessed as viral replicon survival dosed at 300 nM incubated for 9 days followed by compound removal and reintroduction of 250 ug/ml G418 measured after 15 days post compound withdrawal; format: functional, Hepacivirus hominis
# How it was run: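 In a separate run, Huh-luc/neo-ET replicon cells were treated for 9 days without G418. Drug was then withdrawn and cells were kept for a 15-day rebound period under G418 selection. Surviving cells were scored as the fraction of the population that outlasted selection.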
# Hepatitis C virus [10] = assay: Antiviral activity against Hepatitis C virus genotype 2a JFH1 infected in human YSGR-JFH replicon cells assessed as inhibition of virus RNA level after 72 hrs by quantitative RT-PCR; format: functional, organism-based, Hepacivirus hominis; conditions: subtype 2a JFH1, 72 h
# How it was run: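 YSGR-JFH genotype 2a subgenomic replicon cells (maintained with 400 μg/ml G418), 1 × 10^5 per well, incubated with DMSO, serially varied compound, or IFN-α-2a for 72 h. HCV RNA by qRT-PCR normalized to β-actin, as percent of mock-treated control. Mean ± SD of three independent experiments.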
# Hepatitis C virus [11] = assay: Antiviral activity against Hepatitis C virus genotype 1b Con1 infected in human Huh-luc/neo-ET replicon cells assessed as reduction in viral RNA level after 24 hrs by RT-PCR; format: functional, organism-based, Hepacivirus hominis; how it was run: as §3
# Hepatitis C virus [12] = assay: Antiviral activity against blasticidin resistant Hepatitis C virus genotype 1b Con1 replicon infected in human HuH7 cells assessed as reduction in viral RNA level by RT-PCR; format: functional, organism-based, Hepacivirus hominis; conditions: Con1, Huh-7
# Hepatitis C virus [13] = assay: Antiviral activity against Hepatitis C virus genotype 1b Con1 infected in human Huh-luc/neo-ET replicon cells assessed as inhibition of virus-induced cytopathic effect after 24 hrs by luciferase reporter assay; format: functional, organism-based, Hepacivirus hominis; how it was run: as §4
# Hepatitis C virus [14] = assay: Antiviral activity against Hepatitis C virus genotype 1b Con1 infected in human Huh-luc/neo-ET replicon cells assessed as viral replicon survival dosed at 50 nM incubated for 12 days followed by compound removal and reintroduction of 250 ug/ml G418 measured after 6 days post compound withdrawal; format: functional, Hepacivirus hominis; how it was run: as §1
# MT2 = assay: Cytotoxicity against human MT2 cells after 5 days by colorimetry; format: cell-based; conditions: MT2, 120 h
# How it was run: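 Uninfected MT-2 cells coincubated with compounds for 5 days. Cytotoxicity by colorimetric quantitation.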
# [15] = Cytotoxicity against human HuH7 cells by luminescence based cell viability assay; parameters: species or system Huh-7
# How it was run: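 Exponentially growing Huh-7 cells seeded at 1 × 10^4 per well and incubated with compounds for 3 days. Viability read by CellTiter-Glo luminescence, used for dark compounds that interfere with methylene blue absorbance at 595 nm. CC50 derived.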
# Hepatitis C virus [16] = assay: Antiviral activity against Hepatitis C virus genotype 1b Con1 infected in human Huh-luc/neo-ET replicon cells assessed as inhibition of viral RNA level dosed at >300 nM incubated for 12 days measured after 12 days of exposure relative to untreated control
# Cytochrome c = Cytochrome c (Homo sapiens, UniProt P99999); assay: Binding affinity to Cytochrome C
# Cytochrome c, sequence (P99999 whole entry): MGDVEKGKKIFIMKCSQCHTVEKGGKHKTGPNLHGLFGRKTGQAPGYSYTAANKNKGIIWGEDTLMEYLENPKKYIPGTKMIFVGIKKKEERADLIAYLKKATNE
structure (smiles),measurement,setting,value
O=C(O)c1cc(C(=O)O)cc(-c2ccc(-c3c4nc(c(-c5ccc(-c6cc(C(=O)O)cc(C(=O)O)c6)cc5)c5ccc([nH]5)c(-c5ccc(-c6cc(C(=O)O)cc(C(=O)O)c6)cc5)c5ccc([nH]5)c(-c5ccc(-c6cc(C(=O)O)cc(C(=O)O)c6)cc5)c5nc3C=C5)C=C4)cc2)c1,EC50,Hepatitis C virus [1],24 nM
same,EC50,Hepatitis B virus,> 20 µM
same,Survival,Hepatitis C virus [2],13.1%
same,IC50,CCRF-CEM,> 50 µM
same,EC50,Hepatitis C virus [3],17.6 nM
same,inhibition,Hepatitis C virus [3]; Hepacivirus hominis,Dose-dependent effect
same,EC50,Hepatitis C virus [4],24 nM
same,EC50,Hepatitis C virus [5],36.2 nM
same,inhibition,Hepatitis C virus [5]; Hepacivirus hominis,Dose-dependent effect
same,CC50,[6],> 50 µM
same,EC50,Hepatitis C virus [7],19.2 nM
same,inhibition,Hepatitis C virus [7]; Hepacivirus hominis,Dose-dependent effect
same,inhibition,Hepatitis C virus [8],Active
same,Survival,Hepatitis C virus [9],0.4%
same,EC50,Hepatitis C virus [10],1380 nM
same,EC50,Hepatitis C virus [11],67.8 nM
same,inhibition,Hepatitis C virus [11]; Hepacivirus hominis,Dose-dependent effect
same,EC50,Hepatitis C virus [12],14 nM
same,EC50,Hepatitis C virus [13],57.8 nM
same,inhibition,Hepatitis C virus [13]; Hepacivirus hominis,Dose-dependent effect
same,Survival,Hepatitis C virus [14],8.5%
same,CC50,MT2,18 µM
same,CC50,[15],> 50 µM
same,fold change (FC),Hepatitis C virus [16],4.5
same,Kd,Cytochrome c,1500 nM
